The text below walks through data of ChEMBL document CHEMBL1126036, “Quinolone antibacterial agents. Synthesis and structure-activity relationships of a series of amino acid prodrugs of racemic and chiral 7-(3-amino-1-pyrrolidinyl)quinolones. Highly soluble quinolone prodrugs with in vivo pseudomonas activity” (J Med Chem, 1992).

The subject of data set [1] is DNA gyrase (Escherichia coli). Put plainly: In vitro concentration inhibiting DNA gyrase induced cleavage in Escherichia coli H560.
The next data set relates to Streptococcus pyogenes. In words: In vitro antibacterial activity against gram positive Streptococcus pyogenes C-203. The data set is classed as functional.
The test system of data set [2] is Klebsiella pneumoniae. In words: In vitro antibacterial activity against gram negative Klebsiella pneumoniae. MGH-2. The class given is functional.
The subject of data set [3] is Mus musculus. Put plainly: In vivo potency against acute systemic infection in mouse caused by Streptococcus pyogenes C-203 on oral administration by gavage. The data set is classed as functional. Particulars: read-out: PD50. The gist of the method: (§1)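 Acute systemic mouse infection. A single oral dose was given by gavage at the time of challenge. Potency is reported as the median protective dose (PD50, mg/kg), determined by earlier published methods.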

Data set [4] concerns Staphylococcus aureus. In words: In vitro antibacterial activity against gram positive Staphylococcus aureus UC76. The data set is classed as functional.
The subject of a further data set is Providencia rettgeri. In words: In vitro antibacterial activity against gram negative Providencia rettgeri M-1771. The class given is functional.
For data set [5], the system named is Enterobacter cloacae. Put plainly: In vitro antibacterial activity against gram negative Enterobacter cloacae MA 2646. The data set is classed as functional.
In data set [6] the test system is Mus musculus. In words: In vivo potency against acute systemic infection in mouse caused by Pseudomonas aeruginosa. UI-18. on subcutaneous injection. The class given is functional. The following applies: sc, read-out: PD50. The gist of the method:
(§2)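 Acute systemic mouse infection. A single subcutaneous dose was injected at the time of challenge. Potency is reported as the median protective dose (PD50, mg/kg), determined by earlier published methods.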

Data set [7] relates to Escherichia coli. In words: In vivo potency against acute systemic infection in mouse caused by Escherichia coli Vogel on oral administration by gavage. The data set is classed as functional. The following applies: read-out: PD50. The gist of the method: as §1
The next data set has as its system Pseudomonas aeruginosa. In words: In vitro antibacterial activity against gram negative Pseudomonas aeruginosa UI-18. The data set is classed as functional.
The next data set concerns Enterococcus faecalis. In words: In vitro antibacterial activity against gram positive Enterococcus faecalis MGH-2. The class given is functional.
Data set [8] relates to Streptococcus pneumoniae. In words: In vivo potency against acute systemic infection in mouse caused by Streptococcus pneumoniae SV-1 on oral administration by gavage. The following applies: read-out: PD50. The class given is functional. The gist of the method:
as §1

For data set [9], the system named is Streptococcus pneumoniae. In words: In vitro antibacterial activity against gram positive Streptococcus pneumoniae SV-1. The class given is functional.
For data set [10], the system named is Streptococcus pneumoniae. In words: In vivo potency against acute systemic infection in mouse caused by Streptococcus pneumoniae SV-1 on subcutaneous injection. The data set is classed as functional. The following applies: sc, read-out: PD50. The gist of the method: as §2
Data set [11] has as its system Mus musculus. Put plainly: In vivo potency against acute systemic infection in mouse caused by Pseudomonas aeruginosa UI-18 on oral administration by gavage. The data set is classed as functional. Particulars: read-out: PD50. The gist of the method: as §1
The subject of data set [12] is Staphylococcus aureus. In words: In vitro antibacterial activity against gram positive Staphylococcus aureus H-228. The class given is functional.
In data set [13] the test system is Escherichia coli. In words: In vitro antibacterial activity against gram negative Escherichia coli Vogel. The class given is functional.
Data set [14] concerns Escherichia coli. Put plainly: In vivo potency against acute systemic infection in mouse caused by Escherichia coli vogel on subcutaneous injection. The data set is classed as functional. Particulars: sc, read-out: PD50. The gist of the method: as §2
Data set [15] has as its system Mus musculus. In words: In vivo potency against acute systemic infection in mouse caused by Streptococcus pyogenes C-203 on subcutaneous injection. The data set is classed as functional. Particulars: sc, read-out: PD50. The gist of the method:
as §2

Data set [16] is described as follows: Aqueous solubility. The class given is physicochemical. The following applies: read-out: S. The gist of the method:
(§3)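 Solubility was measured either from HPLC peak areas at equilibrium or by a conventional weight-per-volume method. All solutions were held for 24 h before measurement.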

For data set [17], the system named is Mus musculus. Put plainly: In vivo potency against acute systemic infection in mouse caused by Streptococcus pneumoniae SV-1 on oral administration by gavage. The data set is classed as functional. Particulars: read-out: PD50. The gist of the method: as §1
Data set [18] in a line: Solubility (at pH 7.4). The data set is classed as physicochemical. Particulars: buffer, read-out: S. The gist of the method:
as §3

Data set [19] is described as follows: Solubility (at pH 4). Particulars: buffer, read-out: S. The data set is classed as physicochemical. The gist of the method:
as §3

The subject of data set [20] is Klebsiella pneumoniae. Put plainly: In vitro antibacterial activity against gram negative Klebsiella pneumoniae MGH-2. The data set is classed as functional.
The nature of data set [21]: Solubility (in 0.1 N HCl). The class given is physicochemical. Particulars: read-out: S. The gist of the method: as §3
The test system of data set [22] is Enterobacter cloacae. In words: In vitro antibacterial activity against gram negative Enterobacter cloacae MA 2646. The data set is classed as functional.
In data set [23] the target is DNA gyrase (Escherichia coli) (UniProt P0AES6+P0AES4). Put plainly: In vitro concentration inhibiting DNA gyrase induced cleavage in Escherichia coli H560. The class given is functional. The gist of the method:
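DNA gyrase test run as described in earlier work. The value is the drug concentration (µg/mL) needed to cause DNA cleavage.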

Broadly, the MIC is the lowest concentration that inhibits growth of the organism. A low value points to greater potency.

Values after ≈ are worked out from the molar mass of the structure shown.

Regarding `NC1CCN(c2nc3c(cc2F)c(=O)c(C(=O)O)cn3C2CC2)C1` (stereo unspecified), the Cleavage in [1] stood at 1 µg/mL. In addition, the minimum inhibitory concentration (MIC) in the data set on Streptococcus pyogenes was 0.2 µg/mL (≈ 0.602 µM); with Klebsiella pneumoniae [2], 0.025 µg/mL (≈ 0.0752 µM); against Staphylococcus aureus [4] it was 0.013 µg/mL (≈ 0.0391 µM); in the data set with Providencia rettgeri, 0.05 µg/mL (≈ 0.15 µM); with Enterobacter cloacae [5], 0.025 µg/mL (≈ 0.0752 µM); against Pseudomonas aeruginosa it was 0.05 µg/mL (≈ 0.15 µM). The minimal inhibitory concentration (MIC) against Enterococcus faecalis stood at 0.2 µg/mL (≈ 0.602 µM); against Streptococcus pneumoniae [9], 0.2 µg/mL (≈ 0.602 µM); in the data set on Staphylococcus aureus [12], 0.2 µg/mL (≈ 0.602 µM); against Escherichia coli [13] it was 0.013 µg/mL (≈ 0.0391 µM). Further, the ED50 came out at 32 mg/kg with Mus musculus [3]; 3 mg/kg in the data set on Mus musculus [6]; 2 mg/kg in the data set with Escherichia coli [7]; 58 mg/kg in the data set on Streptococcus pneumoniae [8]; 33 mg/kg with Streptococcus pneumoniae [10]; 7 mg/kg in the data set with Mus musculus [11]. Moreover, the ED50 is 0.6 mg/kg in the data set with Escherichia coli [14] and 14 mg/kg in the data set on Mus musculus [15].
For `Cl.N[C@@H](Cc1ccccc1)C(=O)NC1CCN(c2nc3c(cc2F)c(=O)c(C(=O)O)cn3C2CC2)C1.O` (stereo partly specified), the MIC was found to be 1.6 µg/mL against Streptococcus pyogenes; 0.4 µg/mL against Staphylococcus aureus [4]; 6.3 µg/mL against Providencia rettgeri; 0.4 µg/mL in the data set on Enterobacter cloacae [5]; 6.3 µg/mL in the data set with Pseudomonas aeruginosa; 0.8 µg/mL with Enterococcus faecalis. The minimal inhibitory concentration (MIC) against Streptococcus pneumoniae [9] is 0.8 µg/mL; in the data set with Klebsiella pneumoniae [20], 3.1 µg/mL; against Staphylococcus aureus [12], 3.1 µg/mL; against Escherichia coli [13], 0.8 µg/mL. Also, the solubility is over 200000 µg/mL in data set [16] (water (aqueous)), 60 µg/mL in data set [18], over 100000 µg/mL in data set [19] and 80000 µg/mL in [21]. Besides, the ED50 stood at 65 mg/kg with Mus musculus [17], 2 mg/kg in the data set with Escherichia coli [7], 37 mg/kg with Streptococcus pneumoniae [10] and 0.4 mg/kg in the data set with Escherichia coli [14].
`Cl.Nc1c(F)c(N2CC[C@@H](N)C2)c(F)c2c1c(=O)c(C(=O)O)cn2C1CC1.O`: the MIC is 0.025 µg/mL in the data set on Streptococcus pyogenes; 0.006 µg/mL with Staphylococcus aureus [4]; 0.05 µg/mL against Providencia rettgeri; 0.013 µg/mL with Enterobacter cloacae [22]; 0.02 µg/mL in the data set with Pseudomonas aeruginosa; 0.05 µg/mL with Enterococcus faecalis. The minimum inhibitory concentration (MIC) is 0.003 µg/mL in the data set with Streptococcus pneumoniae [9], 0.025 µg/mL against Klebsiella pneumoniae [20], 0.025 µg/mL with Staphylococcus aureus [12] and 0.013 µg/mL in the data set with Escherichia coli [13]. The ED50 in the data set on Mus musculus [3] amounted to 12 mg/kg; with Escherichia coli [7], 1.7 mg/kg; in the data set on Streptococcus pneumoniae [8] it was 15 mg/kg; with Streptococcus pneumoniae [10], 3.5 mg/kg; with Escherichia coli [14] it was 0.3 mg/kg; in the data set on Mus musculus [15] it was 7.5 mg/kg. Moreover, the solubility in data set [16] (water (aqueous)) amounted to 2800 µg/mL; in data set [18] it was 40 µg/mL; in data set [19] it was 2600 µg/mL; in [21], 200 µg/mL. In data set [23], this molecule yielded a Cleavage of 0.1 µg/mL.
For the molecule `C[C@H](N)C(=O)NC1CCN(c2nc3c(cc2F)c(=O)c(C(=O)O)cn3C2CC2)C1.Cl.O` (stereo partly specified), the minimal inhibitory concentration (MIC) with Streptococcus pyogenes is 0.4 µg/mL; against Klebsiella pneumoniae [2], 0.8 µg/mL; against Staphylococcus aureus [4], 0.8 µg/mL; against Providencia rettgeri, 1.6 µg/mL; in the data set on Enterobacter cloacae [5], 0.2 µg/mL; against Pseudomonas aeruginosa it was 3.1 µg/mL. Moreover, the MIC stood at 1.6 µg/mL against Enterococcus faecalis, 0.8 µg/mL with Streptococcus pneumoniae [9], 3.1 µg/mL in the data set on Staphylococcus aureus [12] and 0.4 µg/mL with Escherichia coli [13]. Further, the ED50 with Mus musculus [3] is 15 mg/kg; in the data set on Mus musculus [6], 5 mg/kg; with Escherichia coli [7] it was 1 mg/kg; in the data set with Streptococcus pneumoniae [8] it was 28 mg/kg; with Streptococcus pneumoniae [10], 10 mg/kg; with Mus musculus [11], 7 mg/kg. Moreover, the ED50 with Escherichia coli [14] was determined as 0.6 mg/kg; in the data set with Mus musculus [15], 7 mg/kg. Moreover, the solubility was 80 µg/mL in data set [16] (pH 7.4 phosphate buffer), over 300000 µg/mL in [16] (water (aqueous)), over 350000 µg/mL in data set [19] and over 350000 µg/mL in data set [21]. The same molecule had a Cleavage in data set [23] of 0.75 µg/mL.
